Data reported in ChEMBL document CHEMBL1629684, “Effects of ravuconazole treatment on parasite load and immune response in dogs experimentally infected with Trypanosoma cruzi” (Antimicrob Agents Chemother, 2010).
Calls of active or inactive are those of the source.

Key:
Trypanosoma cruzi [1] = assay: Antitrypanosomal activity against Trypanosoma cruzi Y infected in mongrel dog assessed as reduction in INFgamma production in right atrium at 7 mg/kg, po BID after 180 days by semiquantitative RT-PCR; settings: Cardiac atrium
Trypanosoma cruzi [2] = assay: Antitrypanosomal activity against Trypanosoma cruzi Y infected in mongrel dog assessed as reduction in IL10 production in right atrium at 7 mg/kg, po BID after 180 days by semiquantitative RT-PCR; settings: Cardiac atrium
Canis familiaris [3] = assay: Toxicity in mongrel dog infected with Trypanosoma cruzi Berenice-78 assessed as weight loss at 12 mg/kg, po BID for 90 days started 12 to 22 days postinfection measured after 6 months; format: organism-based, Canis lupus familiaris; design: dose 12 mg/kg, route oral; settings: in vivo, 4383 h
How it was run: (§1)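 Body weight gain, in kg, was recorded for infected dogs 1 day and 6 months after the end of oral b.i.d. treatment. Treated animals were compared with infected untreated and noninfected control groups.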

Trypanosoma cruzi [4] = assay: Antimicrobial activity against Trypanosoma cruzi Y infected in mongrel dog assessed as suppression of microbial proliferation at 7 mg/kg, po BID started 12 to 22 days postinfection measured after 1 day; format: functional, organism-based; design: dose 7 mg/kg
How it was run: (§2)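 Mongrel dogs, 4 months old, dewormed and vaccinated, were inoculated with 2.0 × 10^3 bloodstream trypomastigotes/kg. Oral b.i.d. (q12h) dosing began 12 to 22 days postinfection, once parasitemia appeared. Dosing ran 90 days at 12 mg/kg and 60 days at 7 mg/kg, with 5 dogs per group. Parasitemia was read by fresh-blood examination of marginal ear vein blood from day 10 of infection until parasites were undetectable.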

Trypanosoma cruzi [5] = assay: Antimicrobial activity against Trypanosoma cruzi Berenice-78 infected in mongrel dog assessed as suppression of microbial proliferation at 12 mg/kg, po BID started 12 to 22 days postinfection measured after 1 day; format: functional, organism-based; design: dose 12 mg/kg
How it was run: as §2

Canis familiaris [6] = assay: Immunostimulatory activity in mongrel dog infected with Trypanosoma cruzi Y assessed as production of antibody IgG2 at 12 mg/kg, po BID for 90 days measured after 6 months by ELISA; format: functional, organism-based; design: dose 12 mg/kg; settings: Canis lupus familiaris
How it was run: (§3)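 Serum was taken before inoculation and then monthly until 6 months posttreatment, and stored at −80°C. ELISA plates were coated with alkaline extract of Y-strain parasites grown to exponential phase in LIT medium. Bound total IgG or IgG2 was detected with peroxidase-labeled anti-dog conjugates and read at 490 nm. Cutoff was the mean absorbance of 10 uninfected dogs plus 2 SD.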

Trypanosoma cruzi [7] = assay: Antimicrobial activity against Trypanosoma cruzi Y infected in mongrel dog assessed as suppression of microbial proliferation at 12 mg/kg, po BID started 12 to 22 days postinfection measured after 1 day; format: functional, organism-based; design: dose 12 mg/kg
How it was run: as §2

Trypanosoma cruzi [8] = assay: Antimicrobial activity against Trypanosoma cruzi Y infected in mongrel dog assessed as survival of dog at 7 mg/kg, po BID started 12 to 22 days postinfection measured after 1 day; format: functional
How it was run: (§4)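 Four-month-old mongrel dogs (five per group) received 2.0 × 10^3 Y or Berenice-78 bloodstream trypomastigotes/kg. Oral dosing began 12–22 days postinfection, when parasitemia was detected by fresh blood examination: 12 mg/kg q12h for 90 days, or 7 mg/kg q12h for 60 days. Ear-vein blood was checked from day 10. Mortality was expressed as the cumulative percentage of dead animals.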

Canis familiaris [9] = assay: Immunostimulatory activity in mongrel dog infected with Trypanosoma cruzi Berenice-78 assessed as production of antibody IgG2 at 7 mg/kg, po BID for 90 days measured after 6 months by ELISA; format: functional, organism-based; design: dose 7 mg/kg; settings: Canis lupus familiaris, in the assay text read “for 60 days” for “for 90 days”
How it was run: as §3

Canis familiaris [10] = assay: Immunostimulatory activity in mongrel dog infected with Trypanosoma cruzi Berenice-78 assessed as production of antibody IgG2 at 12 mg/kg, po BID for 90 days measured after 6 months by ELISA; format: functional, organism-based; design: dose 12 mg/kg; settings: Canis lupus familiaris
How it was run: as §3

Trypanosoma cruzi [11] = assay: Antimicrobial activity against Trypanosoma cruzi Berenice-78 infected in mongrel dog assessed as parasite level in blood of dog at 7 mg/kg, po BID started 12 to 22 days postinfection measured after 30 days by PCR analysis; format: functional
How it was run: (§5)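 Blood PCR for T. cruzi on treated dogs (n = 5 per group) at 1 and 6 months posttreatment. Each reaction took 2 μl blood DNA template in Tris-HCl pH 9.0, 75 mM KCl, 3.5 mM MgCl2 and 0.2 mM dNTPs. Cycling was 95°C 5 min, then 2 cycles annealing at 30°C, 33 cycles at 40°C, and 72°C 5 min. Products were run on 6% polyacrylamide and silver stained. Reported as rate of positive animals.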

Canis familiaris [12] = assay: Toxicity in mongrel dog infected with Trypanosoma cruzi Berenice-78 assessed as weight loss at 7 mg/kg, po BID for 90 days started 12 to 22 days postinfection measured after 1 day; format: organism-based, Canis lupus familiaris; design: dose 7 mg/kg, route oral; settings: in vivo, 24 h
How it was run: as §1

Trypanosoma cruzi [13] = assay: Antitrypanosomal activity against Trypanosoma cruzi Y infected in mongrel dog assessed as reduction in INFgamma production in right atrium at 7 mg/kg, po BID after 180 days by semiquantitative RT-PCR; format: functional, organism-based; design: dose 7 mg/kg; settings: Cardiac atrium
How it was run: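 Dogs were euthanized 6 months after the end of treatment. RNA was extracted from the right atrium with acid guanidinium thiocyanate-phenol-chloroform. One microgram was DNase treated and reverse transcribed with oligo(dT) for 1 h at 42°C. IFN-γ or IL-10 cDNA was amplified with 1.5 mM MgCl2: 94°C 5 min, n cycles of 94/57/72°C, final extension 72°C 6 min. Expression was scored semiquantitatively against infected untreated and noninfected dogs.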

Trypanosoma cruzi [14] = assay: Antimicrobial activity against Trypanosoma cruzi Berenice-78 infected in mongrel dog assessed as survival of dog at 12 mg/kg, po BID started 12 to 22 days postinfection measured after 1 day; format: functional
How it was run: as §4

Canis familiaris [15] = assay: Immunostimulatory activity in mongrel dog infected with Trypanosoma cruzi Berenice-78 assessed as production of antibody IgG2 at 7 mg/kg, po BID for 90 days measured up to 30 days by ELISA; format: functional, organism-based; design: dose 7 mg/kg; settings: Canis lupus familiaris
How it was run: as §3

Canis familiaris [16] = assay: Toxicity in mongrel dog infected with Trypanosoma cruzi Berenice-78 assessed as weight loss at 7 mg/kg, po BID for 90 days started 12 to 22 days postinfection measured after 6 months; format: organism-based, Canis lupus familiaris; design: dose 7 mg/kg, route oral; settings: in vivo, 4383 h
How it was run: as §1

Canis familiaris [17] = assay: Immunostimulatory activity in mongrel dog infected with Trypanosoma cruzi Berenice-78 assessed as production of antibody IgG at 12 mg/kg, po BID for 90 days measured after 6 months by ELISA; format: functional, organism-based; design: dose 12 mg/kg; settings: Canis lupus familiaris
How it was run: as §3

Trypanosoma cruzi [18] = assay: Antimicrobial activity against Trypanosoma cruzi Y infected in mongrel dog assessed as parasite level in blood of dog at 7 mg/kg, po BID started 12 to 22 days postinfection measured after 30 days by PCR analysis; format: functional
How it was run: as §5

Canis familiaris [19] = assay: Toxicity in mongrel dog infected with Trypanosoma cruzi Y assessed as weight loss at 7 mg/kg, po BID for 90 days started 12 to 22 days postinfection measured after 6 months; format: organism-based, Canis lupus familiaris; design: dose 7 mg/kg, route oral; settings: in vivo, 4383 h
How it was run: as §1

Canis familiaris [20] = assay: Immunostimulatory activity in mongrel dog infected with Trypanosoma cruzi Berenice-78 assessed as production of antibody IgG2 at 12 mg/kg, po BID for 90 days measured up to 30 days by ELISA; format: functional, organism-based; design: dose 12 mg/kg; settings: Canis lupus familiaris
How it was run: as §3

Canis familiaris [21] = assay: Immunostimulatory activity in mongrel dog infected with Trypanosoma cruzi Berenice-78 assessed as production of antibody IgG at 7 mg/kg, po BID for 90 days measured up to 30 days by ELISA; format: functional, organism-based; design: dose 7 mg/kg; settings: Canis lupus familiaris
How it was run: as §3

Canis familiaris [22] = assay: Immunostimulatory activity in mongrel dog infected with Trypanosoma cruzi Berenice-78 assessed as production of antibody IgG at 7 mg/kg, po BID for 90 days measured after 6 months by ELISA; format: functional, organism-based; design: dose 7 mg/kg; settings: Canis lupus familiaris
How it was run: as §3

Canis familiaris [23] = assay: Immunostimulatory activity in mongrel dog infected with Trypanosoma cruzi Y assessed as production of antibody IgG at 12 mg/kg, po BID for 90 days measured after 6 months by ELISA; format: functional, organism-based; design: dose 12 mg/kg; settings: Canis lupus familiaris
How it was run: as §3

Canis familiaris [24] = assay: Toxicity in mongrel dog infected with Trypanosoma cruzi Berenice-78 assessed as weight loss at 12 mg/kg, po BID for 90 days started 12 to 22 days postinfection measured after 1 day; format: organism-based, Canis lupus familiaris; design: dose 12 mg/kg, route oral; settings: in vivo, 24 h
How it was run: as §1

Trypanosoma cruzi [25] = assay: Antimicrobial activity against Trypanosoma cruzi Berenice-78 infected in mongrel dog assessed as suppression of microbial proliferation at 7 mg/kg, po BID started 12 to 22 days postinfection measured after 1 day; format: functional, organism-based; design: dose 7 mg/kg
How it was run: as §2

Canis familiaris [26] = assay: Immunostimulatory activity in mongrel dog infected with Trypanosoma cruzi Berenice-78 assessed as production of antibody IgG at 12 mg/kg, po BID for 90 days measured up to 30 days by ELISA; format: functional, organism-based; design: dose 12 mg/kg; settings: Canis lupus familiaris
How it was run: as §3

Canis familiaris [27] = assay: Immunostimulatory activity in mongrel dog infected with Trypanosoma cruzi Y assessed as production of antibody IgG at 7 mg/kg, po BID for 90 days measured after 6 months by ELISA; format: functional, organism-based; design: dose 7 mg/kg; settings: Canis lupus familiaris, in the assay text read “for 60 days” for “for 90 days”
How it was run: as §3

Canis familiaris [28] = assay: Toxicity in mongrel dog infected with Trypanosoma cruzi Y assessed as weight loss at 12 mg/kg, po BID for 90 days started 12 to 22 days postinfection measured after 6 months; format: organism-based, Canis lupus familiaris; design: dose 12 mg/kg, route oral; settings: in vivo, 4383 h
How it was run: as §1

Canis familiaris [29] = assay: Immunostimulatory activity in mongrel dog infected with Trypanosoma cruzi Y assessed as production of antibody IgG2 at 7 mg/kg, po BID for 90 days measured after 6 months by ELISA; format: functional, organism-based; design: dose 7 mg/kg; settings: Canis lupus familiaris, in the assay text read “for 60 days” for “for 90 days”
How it was run: as §3

Trypanosoma cruzi [30] = assay: Antimicrobial activity against Trypanosoma cruzi Berenice-78 infected in mongrel dog assessed as survival of dog at 7 mg/kg, po BID started 12 to 22 days postinfection measured after 1 day; format: functional
How it was run: as §4

Trypanosoma cruzi [31] = assay: Antimicrobial activity against Trypanosoma cruzi Y infected in mongrel dog assessed as survival of dog at 12 mg/kg, po BID started 12 to 22 days postinfection measured after 1 day; format: functional
How it was run: as §4

## O=C(Cn1ccnc1[N+](=O)[O-])NCc1ccccc1 [BENZNIDAZOLE]
Trypanosoma cruzi [1]
  Activity: Active
Trypanosoma cruzi [2]
  Activity: Active
Canis familiaris [3]
  Activity: Non-toxic
Trypanosoma cruzi [4]
  Activity: Non-toxic
Trypanosoma cruzi [5]
  Activity: Non-toxic
Canis familiaris [6]
  Activity: Active
Trypanosoma cruzi [7]
  Activity: Non-toxic
Trypanosoma cruzi [8]
  Activity: 100%
Canis familiaris [9]
  Activity: Active
Canis familiaris [10]
  Activity: Active
Trypanosoma cruzi [11]
  Activity: 0%
Canis familiaris [12]
  Activity: Toxic
Trypanosoma cruzi [13]
  Activity: Active
Trypanosoma cruzi [14]
  Activity: 100%
Canis familiaris [15]
  Activity: Active
Canis familiaris [16]
  Activity: Non-toxic
Canis familiaris [17]
  Activity: Active
Trypanosoma cruzi [18]
  Activity: 0%
Canis familiaris [19]
  Activity: Non-toxic
Canis familiaris [20]
  Activity: Active
Canis familiaris [21]
  Activity: Active
Canis familiaris [22]
  Activity: Active
Canis familiaris [23]
  Activity: Active
Canis familiaris [24]
  Activity: Toxic
Trypanosoma cruzi [25]
  Activity: Non-toxic
Canis familiaris [26]
  Activity: Active
Canis familiaris [27]
  Activity: Active
Canis familiaris [28]
  Activity: Non-toxic
Canis familiaris [29]
  Activity: Active
Trypanosoma cruzi [30]
  Activity: 100%
Trypanosoma cruzi [31]
  Activity: 100%
